“And” between values parts separate entries of the source, which are not always exact repeats. Equal values may be shown once.
Experiments:
[1] = tested on: SF-295; assay: Cytotoxicity against NCI tumor panel, SF-295 CNS cancer cell line; type: functional, cell-based; conditions: Homo sapiens
In short: (§1)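 Performed by NCI with the sulforhodamine B (SRB) method on its human tumour cell panel, using a 48-h drug incubation.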

[2] = species: Mus musculus; assay: Mean body weight change
[3] = tested on: NCI-H522; assay: Cytotoxicity against NCI tumor panel, NCI-H522 non small-cell lung cancer cell line; type: functional, cell-based; conditions: Homo sapiens; in short: as §1
[4] = tested on: NCI/ADR-RES; assay: Cytotoxicity against NCI tumor panel, NCI/ADR-RES breast cancer cell line; type: functional, cell-based; conditions: Homo sapiens; in short: as §1
[5] = tested on: Mus musculus; assay: Haematological effects in mice dose administered intraperitoneally; type: functional
In short: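 Non-tumor-bearing female CDF1 mice, 10 per group. Drugs were dissolved in DMSO, diluted in 30% DMSO/0.5% glucose, and given as a single ip dose on day 1 (doses per kg). Blood was sampled on day 27 for WBC, platelet, RBC and MCHC counts. Values are medians of 10 mice.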

[6] = tested on: A549; assay: Cytotoxicity against NCI tumor panel, A-549/ATCC non small-cell lung cancer cell line; type: functional, cell-based; conditions: Homo sapiens
In short: (§2)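 NCI cell-line panel screen run by the National Cancer Institute; sulforhodamine B (SRB) readout after 48-h drug incubation.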

[7] = tested on: NCI-H23; assay: Cytotoxicity against NCI tumor panel, NCI-H 23 non small-cell lung cancer cell line; type: functional, cell-based; conditions: Homo sapiens; in short: as §1
[8] = tested on: Mus musculus; assay: Antitumor activity in mice bearing L1210 Leukemia at a dose of 30 ug/kg; survivors for 60 days was reported; type: functional
In short: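 Female CDF1 mice, 10 per group, got 100 L1210 cells ip on day 0. Drug in DMSO was diluted with 30% DMSO in 0.5% glucose and dosed ip on days 1, 5 and 9. Long-term (60-day) survivors are given as percent of the group.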

[9] = tested on: MCF7; assay: Cytotoxicity against NCI tumor panel, MCF-7 breast cancer cell line; type: functional, cell-based; conditions: Homo sapiens; in short: as §1
[10] = tested on: SF-268; assay: Cytotoxicity against NCI tumor panel, SF-268 CNS cancer cell line; type: functional, cell-based; conditions: Homo sapiens; in short: as §1
[11] = tested on: Mus musculus; assay: Antitumor activity was tested in mice and percent increase of life span at a dose of 25 ug/kg was reported; type: functional
[12] = tested on: BT-549; assay: Cytotoxicity against NCI tumor panel, BT-549 breast cancer cell line; type: functional, cell-based; conditions: Homo sapiens; in short: as §2
[13] = tested on: SR; assay: Cytotoxicity against NCI tumor panel, SR leukemia cell line; type: functional, cell-based; conditions: Homo sapiens; in short: as §1
[14] = tested on: M14; assay: Cytotoxicity against NCI tumor panel, M14 melanoma cancer cell line; type: functional, cell-based; conditions: Homo sapiens; in short: as §1
[15] = species: Mus musculus; assay: Antitumor activity in mice bearing B16BL6 melanoma; survivors for 90 days was reported
[16] = tested on: UACC-257; assay: Cytotoxicity against NCI tumor panel, UACC-257 melanoma cancer cell line; type: functional, cell-based; conditions: Homo sapiens; in short: as §1
[17] = Minimal drug concentration necessary to inhibit incorporation of [3H]thymidine in U937 Leukemia cells; type: functional, cell-based, Homo sapiens
[18] = tested on: MOLT-4; assay: Cytotoxicity against NCI tumor panel, MOLT-4 leukemia cell line; type: functional, cell-based; conditions: Homo sapiens; in short: as §1
[19] = tested on: SN12C; assay: Cytotoxicity against NCI tumor panel, SN12C renal cancer cell line; type: functional, cell-based; conditions: Homo sapiens; in short: as §1
[20] = tested on: OVCAR-8; assay: Cytotoxicity against NCI tumor panel, OVCAR-8 ovarian cancer cell line; type: functional, cell-based; conditions: Homo sapiens; in short: as §1
[21] = tested on: CAKI-1; assay: Cytotoxicity against NCI tumor panel, CAKI-1 renal cancer cell line; type: functional, cell-based; conditions: Homo sapiens; in short: as §2
[22] = tested on: PC-3; assay: Cytotoxicity against NCI tumor panel, PC-3 prostate cancer cell line; type: functional, cell-based; conditions: Homo sapiens; in short: as §1
[23] = tested on: Mus musculus; assay: Antitumor activity was tested in mice and percent increase of life span at a dose of 100 ug/kg was reported; type: functional
In short: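 B16BL6 cells were cultured as monolayers, and 10⁶ cells were injected ip on day 0 into female BDF1 mice (4-6 weeks, 8 per group). Drug in dimethylacetamide was diluted in DMA/Cremophor/water (1:5:44) and 0.1 mL given ip on days 1, 5 and 9. %ILS came from median survival of dying animals; 90-day survivors were counted; mean weight change covered days 1-10.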

[24] = tested on: SW-620; assay: Cytotoxicity against NCI tumor panel, SW_620 colon cancer cell line; type: functional, cell-based; conditions: Homo sapiens; in short: as §1
[25] = tested on: SK-MEL-2; assay: Cytotoxicity against NCI tumor panel,SK-MEL2 melanoma cancer cell line; type: functional, cell-based; conditions: Homo sapiens; in short: as §1
[26] = tested on: RPMI-8226; assay: Cytotoxicity against NCI tumor panel, RPMI-8226 leukemia cell line; type: functional, cell-based; conditions: Homo sapiens; in short: as §1
[27] = tested on: EKVX; assay: Cytotoxicity against NCI tumor panel, EKVX non small-cell lung cancer cell line; type: functional, cell-based; conditions: Homo sapiens; in short: as §2
[28] = tested on: HCT-116; assay: Cytotoxicity against NCI tumor panel, HCT116 colon cancer cell line; type: functional, cell-based; conditions: Homo sapiens; in short: as §2
[29] = tested on: SK-MEL-28; assay: Cytotoxicity against NCI tumor panel, SK-MEL28 melanoma cancer cell line; type: functional, cell-based; conditions: Homo sapiens; in short: as §1

With `CC(=O)Nc1ccc2[nH]c(C(=O)Nc3ccc4[nH]c(C(=O)N5CC(CCl)c6c5cc(O)c5ccccc65)cc4c3)cc2c1` (centres undefined) as the compound, how does the IC50 [1] read?
Its IC50 is 2.64 nM.

And the Weight [2]?
Its Weight is 16%.

What about the IC50 [3] of the same compound?
Its IC50 is 0.238 nM.

What about the IC50 [4] of the same compound?
Its IC50 is 8.56 nM.

And the Dose [5]?
The Dose was 0.05 mg/kg.

What about the IC50 [6] of the same compound?
Its IC50 is 1.49 nM.

What about the IC50 [7] of the same compound?
The IC50 was 1.36 nM.

What about the % survivors [8] of the same compound?
Its % survivors is 40%.

And the IC50 [9]?
The IC50 was 0.476 nM.

What about the IC50 [10] of the same compound?
Its IC50 is 0.212 nM.

What about the ILS [11] of the same compound?
The ILS was 67% and 107%.

And the IC50 [12]?
The IC50 was 3.29 nM.

What about the IC50 [13] of the same compound?
Its IC50 is 0.562 nM.

And the IC50 [14]?
Its IC50 is 1.48 nM.

What about the No. of survivors [15] of the same compound?
The No. of survivors was 0.

What about the IC50 [16] of the same compound?
The IC50 was 2.46 nM.

What about the IC50 [17] of the same compound?
Its IC50 is 0.4 nM.

What about the IC50 [18] of the same compound?
The IC50 was 0.375 nM.

What about the IC50 [19] of the same compound?
The IC50 was 3.01 nM.

And the IC50 [20]?
The IC50 was 1.6 nM.

What about the IC50 [21] of the same compound?
The IC50 was 4.27 nM.

What about the IC50 [22] of the same compound?
Its IC50 is 2.03 nM.

What about the ILS at 0.1 mg/kg [23] of the same compound?
Its ILS at 0.1 mg/kg is 91%.

What about the IC50 [24] of the same compound?
Its IC50 is 2.36 nM.

And the IC50 [25]?
Its IC50 is 2.11 nM.

What about the IC50 [26] of the same compound?
Its IC50 is 8.98 nM.

What about the IC50 [27] of the same compound?
The IC50 was 2.39 nM.

And the IC50 [28]?
The IC50 was 0.495 nM.

What about the IC50 [29] of the same compound?
Its IC50 is 2.21 nM.
